Laboratory results as given in the EternaBench riboswitch data.

How the values were obtained:
MS2 coat protein [1] = assay: apparent Kd, MS2 coat protein; higher = weaker binding; RNA-MaP array; theophylline 2 mM where present
Outline: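 Designs were transcribed by stalled E. coli RNA polymerase on Illumina sequencing-chip clusters. They were titrated with SNAP-549-labelled MS2 coat protein from 0.7 or 1.5 nM, doubling to 3 µM, without and then with constant ligand. Buffer: 100 mM Tris-HCl pH 7.5, 80 mM KCl, 4 mM MgCl2, BSA, DTT, yeast tRNA, Tween-20. Green signal was normalised to red-channel RNA signal and control-cluster median Fmax. Apparent Kd is the median of filtered per-cluster binding-curve fits.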

MS2 coat protein [2] = assay: apparent Kd, MS2 coat protein; higher = weaker binding; RNA-MaP array
Outline: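 For each design, the apparent Kd is the median of binding-curve fits across its clusters. Designs measured on fewer than 10 clusters were dropped. The RNAs were transcribed from sequenced DNA templates on an Illumina sequencing chip and incubated at room temperature, with or without input ligand, with fluorescently labeled MS2 coat protein at 1.5 nM to 3 μM.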

[3] = designed as: ON switch for theophylline, no ligand
[4] = ligand present: theophylline, designed as: ON switch for theophylline
[5] = designed as: OFF switch for theophylline, no ligand
[6] = ligand present: theophylline, designed as: OFF switch for theophylline
[7] = designed as: ON switch for flavin mononucleotide, no ligand
[8] = ligand present: flavin mononucleotide, designed as: ON switch for flavin mononucleotide
[9] = designed as: OFF switch for flavin mononucleotide, no ligand
[10] = ligand present: flavin mononucleotide, designed as: OFF switch for flavin mononucleotide

Sequence | apparent Kd (MS2 coat protein [2]; [7]) [µM] | apparent Kd (MS2 coat protein [2]; [8]) [µM] | apparent Kd (MS2 coat protein [2]; [9]) [µM] | apparent Kd (MS2 coat protein [2]; [10]) [µM] | other results
UGUAAAAUAACAGAUACCAGCGUGUUAUAAAACAUGAGGAUCACCCAUGUAGUGAUCAAGCGCCCUUGGCAGCUGGUAUUUUAUG | – | – | – | – | apparent Kd (MS2 coat protein [1]; [3]): 0.16 µM; apparent Kd (MS2 coat protein [1]; [4]): 0.129 µM
AGACAUGAGGAUCACCCAUGUAGUACGGAUACCAGAUCCAGAUUUAUCCCUUGGCAGCUGUGGUACAGCGUUGCAACGCUCCUAG | – | – | – | – | apparent Kd (MS2 coat protein [1]; [5]): 0.0175 µM; apparent Kd (MS2 coat protein [1]; [6]): 0.0175 µM
ACAUGAGGAUCACCCAUGUAACGUCUUGAUACCAGACGAGAAGUAGUCCCUUGGCAGCAAAUACGUGAGGGUCACACAUGUGUAA | – | – | – | – | apparent Kd (MS2 coat protein [1]; [5]): 0.0234 µM; apparent Kd (MS2 coat protein [1]; [6]): 0.0615 µM
UCGUCCUCCGCAAGGAGGAGGAGUUGCGAUACCAGCACGGUAACGUGCCCUUGGCAGCGCACAUGAGGAUCACCCAUGUGGUGUU | – | – | – | – | apparent Kd (MS2 coat protein [1]; [5]): 0.214 µM; apparent Kd (MS2 coat protein [1]; [6]): 0.489 µM
UUACAUGAGGAUCACCCAUGUCAUAACGAUACCAGAUAGUUAAUGAUCCCUUGGCAGCGUAAUACCUAGACAUUUAAGUCAUAGG | – | – | – | – | apparent Kd (MS2 coat protein [1]; [3]): 0.0563 µM; apparent Kd (MS2 coat protein [1]; [4]): 0.0196 µM
UGUUUGGUGCGCGAGUGUUGGAUGAUUGAUACCAGUGAAGAAGAGCGCCCUUGGCAGCGAAUCCUAACAUGAGGAUCACCCAUGU | – | – | – | – | apparent Kd (MS2 coat protein [1]; [3]): 0.0508 µM; apparent Kd (MS2 coat protein [1]; [4]): 0.0676 µM
UUUGCACAUGAGGAUCACCCAUGUACAGAUACCAGCCUCAUCUACGGCCCUUGGCAGCUGAGACAAUGGUGACGUGACGGGCUUU | – | – | – | – | apparent Kd (MS2 coat protein [1]; [5]): 0.0117 µM; apparent Kd (MS2 coat protein [1]; [6]): 0.0282 µM
AUCGUACCUGGUGAUACCAGCAAUUGCUCGUGACAUGAGGAUCACCCAUGUGACCAGUGAUGCCCUUGGCAGCAUGGUCGGUGCA | – | – | – | – | apparent Kd (MS2 coat protein [1]; [3]): 0.0687 µM; apparent Kd (MS2 coat protein [1]; [4]): 0.0272 µM
UGACAUUGCUGCGAUACCAGACAUGAGGAUCACCCAUGUACCAAGGUACGAAAAUAACAUGUCCCUUGGCAGCGCAGCAAUGUCU | – | – | – | – | apparent Kd (MS2 coat protein [1]; [5]): 0.0126 µM; apparent Kd (MS2 coat protein [1]; [6]): 0.254 µM
CCUUAGAUACAUGAGGAUCACCCAUGUCACCAGCAACCUGACGAGGAUAUAUAGGCCAAAUAACUAUAGAAGGCGUUGACCCAA | 0.0205 | 0.0124 | – | – | –
GGUUGACCUGAGGAACAUGAGGAUCACCCAUGUGUUAGCGGAAAGGAUAUUCGAUUGCACGUUAAGAAGAAGGUUCCAACGUUA | 0.0144 | 0.0158 | – | – | –
UGUCAGGUCCAUAACAUGAGGAUCACCCAUGUAAGGCAUGAGCAGGAUAUCAAAAGUCGUAAGACAGAGAAGGGCUAAAUGACC | – | – | 0.007 | 0.00751 | –
GGUGUUCCUCUAGGAUAUAGCGAUACAUGAGGAUCACCCAUGUUACUCCAGCGCGGCGGAUCGCUCUAGAAGGAGACAUAGCCA | – | – | 0.0751 | 0.0534 | –
CAGUGCGACUCAGGAUAUCAGAACACUAAGGCGUGAGAAGGGAGAACGACACAUGAGGAUCACCCAUGUUAGAGGGAAUGCAUG | – | – | 0.0376 | 0.0437 | –
GUUAUCGAACAUGAGGAUCACCCAUGUCAGAGCGGCCGACAGAGAAGGCCAAUUGACAAAUGAUUGGAGGAUAUCUGUACUUUU | 0.0193 | 0.00757 | – | – | –
GUACGGUUCCAAGGAUAUGAUAGGUGACAUGAGGAUCACCCAUGUGCCGGUGGUGGGAGCGAGGAUCAGAAGGUGGCCAGCGGU | 0.06 | 0.0454 | – | – | –
UUCUUACAUGAGGAUCACCCAUGUCUACACCCUACAGGAUAUGAUGCGGUGAAGACCAAUUCAGAAGGGUAAGGUC | 0.0841 | 0.0229 | – | – | –
UAGAAUUAAGGAUAUACAGGAUCCGUACAAAUAUUGAUAGGACAUGAGGAUCACCCAUGUAGAAGGUAAGGCAG | – | – | 0.0211 | 0.0172 | –
GAUAUGGUGGCUCAGGAUAUGCAAGGCUUAACAUGAGGAUCACCCAUGUUAUUUAAUGUGCAAGCGCAGAAGGGAGCUUGGCAAAA | 0.00939 | 0.00553 | – | – | –
AACACGCUGGUAGGAUAUUACAACAUGAUGACUCGUCCAAGAAACAACAUGAGGAUCACCCAUGUUAAGAAGGACCACAAGAAA | – | – | 0.00713 | 0.00792 | –
GGUCGUGAUAAGGAUAUUGGCUGUCGUGCAAUCCAAGAAGGUAUCACAUGAGGAUCACCCAUGUACGCGUGUUG | – | – | 0.0442 | 0.0856 | –
UCGAUAAGAGGAUAUACGUGAUAGUUCUCCUCCCUAUGACUACAUGAGGAUCACCCAUGUAGAAGGCUUAACGG | – | – | 0.00631 | 0.00654 | –
CCGAGGGUAGGAUAUUAGCACUUCUACAUGAGGAUCACCCAUGUACCUCAUCAUGAUGCCUAAGAAGGACCAGUGU | – | – | 0.0657 | 0.158 | –

Sequence | apparent Kd (MS2 coat protein [2]; [7]) [µM] | apparent Kd (MS2 coat protein [2]; [8]) [µM] | apparent Kd (MS2 coat protein [2]; [9]) [µM] | apparent Kd (MS2 coat protein [2]; [10]) [µM] | other results
GUGAUCAGCGAGAAGGAGCGUGAACUGUUACGGAGAUGUAACAUAACAUGAGGAUCACCCAUGUGCUAGGAUAUCGGUAAAUAU | 0.0133 | 0.0074 | – | – | –
AGAGAAAAGUAACAUGAGGAUCACCCAUGUAUCCCACGAGUCAGAAGGAGCGGGUUGAUACGAGGCUAGGAUAUGAAGAGUCAU | 0.153 | 0.0987 | – | – | –
UACAAACAUGAGGAUCACCCAUGUAGUGAUACCAGCAUAACAGAUUGCCCUUGGCAGCACCGGUUUGUACUCAAACGAAGUACGG | – | – | – | – | apparent Kd (MS2 coat protein [2]; [3]): 0.0642 µM; apparent Kd (MS2 coat protein [2]; [4]): 0.0523 µM
CCUAUUCCUACGGAUACCAGACGAUCCGUGGCGUGUGUGAACAUGAGGAUCACCCAUGUAGUCCCUUGGCAGCCGAUGCGGGUAA | – | – | – | – | apparent Kd (MS2 coat protein [2]; [5]): 0.0343 µM; apparent Kd (MS2 coat protein [2]; [6]): 0.132 µM
GGUCCACAUGAGGAUCACCCAUGUAAGGAUAUCCUGUUUUCUGGUUUAGAGUCGCGAAGGAGAAGGUACAUUAA | – | – | 0.0225 | 0.0411 | –
GUGGCGUAAGGAUAUCGUGGGAAGUGAUGAACGCUCUACUUCGAGAAGGUACAUGAGGAUCACCCAUGUGAGGG | – | – | 0.151 | 0.129 | –
UCAACACAUGAGGAUCACCCAUGUUAUACUAGGGUAGGAUAUGACGUAGUGAAGUGCUCUUCAGAAGGACCAUGGG | 0.0647 | 0.0301 | – | – | –
AUACAACAUGAGGAUCACCCAUGUGCUUAAGUUAAAGGAUAUCUAGUGGAUUACAUGCGUAGAGAAGGUUAUUUUA | 0.0122 | 0.00855 | – | – | –
GCAAAGUGAUCGGCCGCCACUGCAAUGCUUAAUGGAGGUCCACAUGAGGAUCACCCAUGUCUUCCCAGGACCGGGAUCUCGAGUU | – | – | – | – | apparent Kd (MS2 coat protein [2]; designed as: ON switch for tryptophan, no ligand): 0.0607 µM; apparent Kd (MS2 coat protein [2]; ligand present: tryptophan, designed as: ON switch for tryptophan): 0.0669 µM
AUAAAACAUGAGGAUCACCCAUGUAUAGAAAGCGCAGGAUAUAGGUGAUCAUAGUACUAUCAAGAAGGGCGGAACC | 0.217 | 0.184 | – | – | –
CAUCAGAGUGUCAGGAUAUGUUCAAAUAACUCGGGACAGAAGGGACAUGAGGAUCACCCAUGUGCAUAAAUUUA | – | – | 0.0184 | 0.0469 | –
AUGGUGUCUUAAGGAUAUGCUCGACAUGAGGAUCACCCAUGUGCCUCGUUUUCCCAACCGAGGUCGCAGAAGGUAAGUGACGUG | 0.313 | 0.037 | – | – | –
CUGACGUCAGGAUAUGCUAAUAAACAACAUAAAAGACAAGUGCAGAAGGGACAUGAGGAUCACCCAUGUGAAAA | – | – | 0.0146 | 0.0153 | –
GUCCACGUCCAAGGAUAUAAUACGAUACAUGAGGAUCACCCAUGUAAGGAGUGUAGAGUACGAUGUUAGAAGGUGGCAUUGCAG | – | – | 0.0119 | 0.0111 | –
AUGAAACAUGAGGAUCACCCAUGUGAGGAUAUGGUCUCGAACAAAAUACAAACACCAUCCAGAAGGCACAUGAA | – | – | 0.0298 | 0.0277 | –
UUGAUAGCAGGAUAUACAUGAGGAUCACCCAUGUACAGGCAAAAGGGAACUGACCCACGUAGAAGGGCUUCGCA | – | – | 0.0108 | 0.021 | –
CUGGUUGUCAAAGGAUAUAAACGAUCACAUGAGGAUCACCCAUGUCUCCCUAUGUUAAUAAGCGCUUAGAAGGUUGAGCCAGCC | – | – | 0.0313 | 0.0344 | –
AAAAGAAGCUGAGGAUAUUGGUUAACAUGAGGAUCACCCAUGUCGUUGGUGGAAAACACCUGACGCAAGAAGGCAGACACUUAU | 0.0157 | 0.00781 | – | – | –
CGUGAAUACGAAGGAUAUGAAACAUGAGGAUCACCCAUGUAAGGUUUAAGCGACGGCUUGACAGGUCAGAAGGUCGUCCGCAUG | 0.0422 | 0.0278 | – | – | –
AAAACGCAACUCGAUACCAGUACACUGAGUCUUCGCCACGACAUGAGGAUCACCCAUGUGUACCCUUGGCAGCGACAGAGCCACA | – | – | – | – | apparent Kd (MS2 coat protein [2]; [5]): 0.0539 µM; apparent Kd (MS2 coat protein [2]; [6]): 0.261 µM
UGGACGCAACGAGCACGAGGUCGGCAGCUACGAGGACCGGUACGGCCGCCACUCGAGUUACGACAUGAGGAUCACCCAUGUAAGG | – | – | – | – | apparent Kd (MS2 coat protein [2]; designed as: OFF switch for tryptophan, no ligand): 0.0416 µM; apparent Kd (MS2 coat protein [2]; ligand present: tryptophan, designed as: OFF switch for tryptophan): 0.178 µM
GUAAAACGGAAGAAGGCGCGGAGUACAGGGUAAAAUCAGGUCACAUGAGGAUCACCCAUGUGGAGCGAGGAUAUUCAUAAGGUA | – | – | 0.0247 | 0.0632 | –
